Measured values reported in ChEMBL document CHEMBL5321283, “Structure-Activity Relationships of the Antimicrobial Peptide Natural Product Apidaecin” (J Med Chem, 2023).
Converted amounts (≈) assume the structure as drawn. The source made the active and inactive calls. The calls are words filed in the database; no cut-off is given here. *1 amine or outer side, *2 acyl side, *3 side chain or, on linkers, in order; H or OH if unused. Where a SMILES comes first, the peptide text is derived from it. [ ]: non-standard residue; d: D form. The star is where a group is joined. Orn(α-tetramethylguanidino) = CN(C)C(=N[C@@H](CCCN)C(=O)*)N(C)C; X1 = N=C(N)NCCC[C@H](NC(=S)[C@@H]1CCCN1[*:1])C(=O)[*:2]; Phe(4-F) = N[C@@H](Cc1ccc(F)cc1)C(=O)O; 2Nal = N[C@@H](Cc1ccc2ccccc2c1)C(=O)O; Arg(Me) = CNC(=N)NCCC[C@H](N)C(=O)O; Hyp = O=C(O)[C@@H]1C[C@@H](O)CN1; Cha = N[C@@H](CC1CCCCC1)C(=O)O; NMeL = CN[C@@H](CC(C)C)C(=O)O; dLeu(ol) = CC(C)C[C@@H](N)CO; NHIsopentyl = CC(C)CCN*

Tests used:
Escherichia coli [1] = assay: Antibacterial activity against Escherichia coli BL21 harboring sbmA mutant assessed as bacterial growth inhibition by broth microdilution assay; type: functional
Escherichia coli [2] = assay: Antibacterial activity against Escherichia coli BL21 harboring RF2 (R262C) mutant assessed as bacterial growth inhibition by broth microdilution assay; type: functional
[3] = Stability in human plasma assessed as parent compound remaining measured after 2 hrs; type: ADME, cell-free; settings: read-out: Stability
Escherichia coli [4] = assay: Induction of stop-codon readthrough in Escherichia coli BL21 carrying pRXG (UGA) reporter incubated for 18 hrs by imaging analysis; type: functional
Procedure, shortened: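 Lawn spread on M9 agar with 0.2 mM IPTG and kanamycin, then dried. 2 μL drops of 0.2 mM peptide applied; 1 μL chloramphenicol (1 mg/mL) as negative control. ~18 h, 37 °C; RFP (Cy3) and GFP (Cy2) imaged.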

Escherichia coli [5] = assay: Antibacterial activity against Escherichia coli BL21 assessed as bacterial growth inhibition by broth microdilution assay; type: functional
Escherichia coli [6] = assay: Potency index, ratio of Api-137 MIC to test compound MIC for antibacterial activity against Escherichia coli BL21 assessed as bacterial growth inhibition by broth microdilution assay; type: functional
Escherichia coli [7] = assay: Antibacterial activity against Escherichia coli BL21 harboring RF2 (Q280L) mutant assessed as bacterial growth inhibition by broth microdilution assay; type: functional

| Compound | MIC (Escherichia coli [1]) [µM] | MIC (Escherichia coli [2]) [µM] | remaining at 2 h [3] [%] | Activity (Escherichia coli [4]) | MIC (Escherichia coli [5]) [µM] | Ratio (Escherichia coli [6]) | MIC (Escherichia coli [7]) [µM] |
| --- | --- | --- | --- | --- | --- | --- | --- |
| CC[C@H](C)[C@H](NC(=O)[C@H](Cc1ccc(O)cc1)NC(=O)[C@@H](NC(=O)[C@@H]1CCCN1C(=O)[C@H](CCCNC(=N)N)NC(=O)[C@H](CC(N)=O)NC(=O)[C@H](CC(N)=O)NC(=O)[C@H](CCCN)N=C(N(C)C)N(C)C)C(C)C)C(=O)N1CCC[C@H]1C(=O)N[C@@H](CCCNC(=N)N)C(=O)N1CCC[C@H]1C(=O)N[C@@H](CCCNC(=N)N)C(=O)N1CCC[C@H]1C(=O)N1CCC[C@H]1C(=O)N[C@@H](Cc1c[nH]cn1)C(=O)N1CCC[C@H]1C(=O)N[C@@H](CCCNC(=N)N)C(=O)N(C)[C@@H](CC(C)C)C(=O)O ({Orn(α-tetramethylguanidino)}-NNRPVYIPRPRPPHPR[NMeL]-OH) | > 25 | > 25 | ~80 | Active | – | – | – |
| CC[C@H](C)[C@H](NC(=O)[C@H](Cc1ccc(O)cc1)NC(=O)[C@@H](NC(=O)[C@@H]1CCCN1C(=O)[C@H](CCCNC(=N)N)NC(=O)[C@H](CC(N)=O)NC(=O)[C@H](CC(N)=O)NC(=O)[C@H](CCCN)N=C(N(C)C)N(C)C)C(C)C)C(=O)N1CCC[C@H]1C(=O)N[C@@H](CCCNC(=N)N)C(=O)N1CCC[C@H]1C(=O)N[C@@H](CCCNC(=N)N)C(=O)N1CCC[C@H]1C(=O)N1CCC[C@H]1C(=O)N[C@@H](Cc1ccc2ccccc2c1)C(=O)N1CCC[C@H]1C(=O)N[C@@H](CCCNC(=N)N)C(=O)N[C@@H](CC(C)C)C(=O)O ({Orn(α-tetramethylguanidino)}-NNRPVYIPRPRPP[2Nal]PRL-OH) | – | – | – | – | 10 (≈ 23.5 µg/mL) | 63 | – |
| CC[C@H](C)[C@H](NC(=O)[C@H](Cc1ccc(O)cc1)NC(=O)[C@@H](NC(=O)[C@@H]1CCCN1C(=O)[C@H](CCCNC(=N)N)NC(=O)[C@H](CC(N)=O)NC(=O)[C@H](CC(N)=O)NC(=O)[C@H](CCCN)N=C(N(C)C)N(C)C)C(C)C)C(=O)N1CCC[C@H]1C(=O)N[C@@H](CCCNC(=N)N)C(=O)N1CCC[C@H]1C(=O)N[C@@H](CCCNC(=N)N)C(=O)N1CCC[C@H]1C(=O)N1CCC[C@H]1C(=O)N[C@@H](Cc1c[nH]cn1)C(=O)N1CCC[C@H]1C(=S)N[C@@H](CCCNC(=N)N)C(=O)N[C@@H](CC(C)C)C(=O)O ({Orn(α-tetramethylguanidino)}-NNRPVYIPRPRPPH[X1]L-OH) | – | – | – | – | 0.62 (≈ 1.43 µg/mL) | 4 | – |
| CC[C@H](C)[C@H](NC(=O)[C@H](Cc1ccc(O)cc1)NC(=O)[C@@H](NC(=O)[C@@H]1CCCN1C(=O)[C@H](CCCNC(=N)N)NC(=O)[C@H](CC(N)=O)NC(=O)[C@H](CC(N)=O)NC(=O)[C@H](CCCN)N=C(N(C)C)N(C)C)C(C)C)C(=O)N1CCC[C@H]1C(=O)N[C@@H](CCCNC(=N)N)C(=O)N1CCC[C@H]1C(=S)N[C@@H](CCCNC(=N)N)C(=O)N1CCC[C@H]1C(=O)N1CCC[C@H]1C(=O)N[C@@H](Cc1c[nH]cn1)C(=O)N1CCC[C@H]1C(=O)N[C@@H](CCCNC(=N)N)C(=O)N[C@@H](CC(C)C)C(=O)O ({Orn(α-tetramethylguanidino)}-NNRPVYIPR[X1]PPHPRL-OH) | – | – | – | – | 0.62 (≈ 1.43 µg/mL) | 4 | – |
| CC[C@H](C)[C@H](NC(=O)[C@H](Cc1ccc(O)cc1)NC(=O)[C@@H](NC(=O)[C@@H]1CCCN1C(=O)[C@H](CCCNC(=N)N)NC(=O)[C@H](CC(N)=O)NC(=O)[C@H](CC(N)=O)NC(=O)[C@H](CCCN)N=C(N(C)C)N(C)C)C(C)C)C(=O)N1CCC[C@H]1C(=O)N[C@@H](CCCNC(=N)N)C(=O)N1CCC[C@H]1C(=O)N[C@@H](CCCNC(=N)N)C(=O)N1CCC[C@H]1C(=O)N1CCC[C@H]1C(=O)N[C@@H](Cc1c[nH]cn1)C(=O)N1CCC[C@H]1C(=O)N[C@@H](CCCNC(=N)N)C(=O)N[C@@H](CC(C)C)C(=O)O ({Orn(α-tetramethylguanidino)}-NNRPVYIPRPRPPHPRL-OH) | > 25 | > 25 | ~80 | – | 0.16 (≈ 0.367 µg/mL) | 1 | > 25 |
| CC[C@H](C)[C@H](NC(=O)[C@H](Cc1ccc(O)cc1)NC(=O)[C@@H](NC(=O)[C@@H]1CCCN1C(=O)[C@H](CCCNC(=N)N)NC(=O)[C@H](CC(N)=O)NC(=O)[C@H](CC(N)=O)NC(=O)[C@H](CCCN)N=C(N(C)C)N(C)C)C(C)C)C(=O)N1CCC[C@H]1C(=O)N[C@@H](CCCNC(=N)N)C(=O)N1CCC[C@H]1C(=O)N[C@@H](CCCNC(=N)N)C(=O)N1CCC[C@H]1C(=O)N1CCC[C@H]1C(=O)N[C@@H](Cc1c[nH]cn1)C(=O)N1CCC[C@H]1C(=O)N[C@@H](CCCNC(=N)NC)C(=O)N[C@@H](CC(C)C)C(=O)O ({Orn(α-tetramethylguanidino)}-NNRPVYIPRPRPPHP[Arg(Me)]L-OH) | > 25 | > 25 | – | Active | 0.3 (≈ 0.692 µg/mL) | 1 | 25 (≈ 57.6 µg/mL) |
| CC[C@H](C)[C@H](NC(=O)[C@H](Cc1ccc(O)cc1)NC(=O)[C@@H](NC(=O)[C@@H]1CCCN1C(=O)[C@H](CCCNC(=N)N)NC(=O)[C@H](CC(N)=O)NC(=O)[C@H](CC(N)=O)NC(=O)[C@H](CCCN)N=C(N(C)C)N(C)C)C(C)C)C(=O)N1CCC[C@H]1C(=O)N[C@@H](CCCNC(=N)N)C(=O)N1CCC[C@H]1C(=O)N[C@@H](CCCNC(=N)N)C(=O)N1CCC[C@H]1C(=O)N1CCC[C@H]1C(=O)N[C@@H](Cc1c[nH]cn1)C(=O)N1CCC[C@H]1C(=O)N[C@@H](CCCNC(=N)N)C(=O)N[C@@H](CO)CC(C)C ({Orn(α-tetramethylguanidino)}-NNRPVYIPRPRPPHPR[dLeu(ol)]) | – | – | – | – | 10 (≈ 22.8 µg/mL) | 62 | – |
| CC[C@H](C)[C@H](NC(=O)[C@H](Cc1ccc(O)cc1)NC(=O)[C@@H](NC(=O)[C@@H]1CCCN1C(=O)[C@H](CCCNC(=N)N)NC(=O)[C@H](CC(N)=O)NC(=O)[C@H](CC(N)=O)NC(=O)[C@H](CCCN)N=C(N(C)C)N(C)C)C(C)C)C(=O)N1CCC[C@H]1C(=O)N[C@@H](CCCNC(=N)N)C(=O)N1CCC[C@H]1C(=O)N[C@@H](CCCNC(=N)N)C(=O)N1C[C@H](O)C[C@H]1C(=O)N1CCC[C@H]1C(=O)N[C@@H](Cc1c[nH]cn1)C(=O)N1CCC[C@H]1C(=O)N[C@@H](CCCNC(=N)N)C(=O)N[C@@H](CC(C)C)C(=O)O ({Orn(α-tetramethylguanidino)}-NNRPVYIPRPR[Hyp]PHPRL-OH) | – | – | – | – | 0.16 (≈ 0.369 µg/mL) | 2 | – |
| CC[C@H](C)[C@H](NC(=O)[C@H](Cc1ccc(O)cc1)NC(=O)[C@@H](NC(=O)[C@@H]1CCCN1C(=O)[C@H](CCCNC(=N)N)NC(=O)[C@H](CC(N)=O)NC(=O)[C@H](CC(N)=O)NC(=O)[C@H](CCCN)N=C(N(C)C)N(C)C)C(C)C)C(=O)N1CCC[C@H]1C(=O)N[C@@H](CCCNC(=N)N)C(=O)N1CCC[C@H]1C(=O)N[C@@H](CCCNC(=N)N)C(=O)N1CCC[C@H]1C(=O)N1CCC[C@H]1C(=O)N[C@@H](Cc1c[nH]cn1)C(=O)N1CCC[C@H]1C(=O)N[C@@H](CCCNC(=N)N)C(=O)NCCC(C)C ({Orn(α-tetramethylguanidino)}-NNRPVYIPRPRPPHPR-NHIsopentyl) | – | – | – | – | > 40 | >800 | – |
| CC[C@H](C)[C@H](NC(=O)[C@H](Cc1ccc(F)cc1)NC(=O)[C@@H](NC(=O)[C@@H]1C[C@@H](O)CN1C(=O)[C@H](CCCNC(=N)N)NC(=O)[C@H](CC(N)=O)NC(=O)[C@H](CC(N)=O)NC(=O)[C@H](CCCN)N=C(N(C)C)N(C)C)C(C)C)C(=O)N1CCC[C@H]1C(=O)N[C@@H](CCCNC(=N)N)C(=O)N1CCC[C@H]1C(=O)N[C@@H](CCCNC(=N)N)C(=O)N1CCC[C@H]1C(=O)N1CCC[C@H]1C(=O)N[C@@H](Cc1c[nH]cn1)C(=O)N1CCC[C@H]1C(=O)N[C@@H](CCCNC(=N)NC)C(=O)N(C)[C@@H](CC(C)C)C(=O)O ({Orn(α-tetramethylguanidino)}-NNR[Hyp]V[Phe(4-F)]IPRPRPPHP[Arg(Me)][NMeL]-OH) | > 25 | 6.2 (≈ 14.5 µg/mL) | ~80 | Active | – | – | – |
| CC[C@H](C)[C@H](NC(=O)[C@H](Cc1ccc(O)cc1)NC(=O)[C@@H](NC(=O)[C@@H]1CCCN1C(=O)[C@H](CCCNC(=N)N)NC(=O)[C@H](CC(N)=O)NC(=O)[C@H](CC(N)=O)NC(=O)[C@H](CCCN)N=C(N(C)C)N(C)C)C(C)C)C(=O)N1CCC[C@H]1C(=O)N[C@@H](CCCNC(=N)N)C(=O)N1CCC[C@H]1C(=O)N[C@@H](CCCNC(=N)N)C(=O)N1CCC[C@H]1C(=O)N1CCC[C@H]1C(=O)N[C@@H](CC1CCCCC1)C(=O)N1CCC[C@H]1C(=O)N[C@@H](CCCNC(=N)N)C(=O)N[C@@H](CC(C)C)C(=O)O ({Orn(α-tetramethylguanidino)}-NNRPVYIPRPRPP[Cha]PRL-OH) | – | – | – | – | 5 (≈ 11.5 µg/mL) | 32 | – |
| CC[C@H](C)[C@H](NC(=O)[C@H](Cc1ccc(F)cc1)NC(=O)[C@@H](NC(=O)[C@@H]1CCCN1C(=O)[C@H](CCCNC(=N)N)NC(=O)[C@H](CC(N)=O)NC(=O)[C@H](CC(N)=O)NC(=O)[C@H](CCCN)N=C(N(C)C)N(C)C)C(C)C)C(=O)N1CCC[C@H]1C(=O)N[C@@H](CCCNC(=N)N)C(=O)N1CCC[C@H]1C(=O)N[C@@H](CCCNC(=N)N)C(=O)N1CCC[C@H]1C(=O)N1CCC[C@H]1C(=O)N[C@@H](Cc1c[nH]cn1)C(=O)N1CCC[C@H]1C(=O)N[C@@H](CCCNC(=N)N)C(=O)N[C@@H](CC(C)C)C(=O)O ({Orn(α-tetramethylguanidino)}-NNRPV[Phe(4-F)]IPRPRPPHPRL-OH) | – | – | – | – | 0.35 (≈ 0.803 µg/mL) | 1 | – |
